Assay [1] deals with A549. The experiment in a line: Antitumor activity against human A549 cells xenografted in Balb/ca-nu mouse assessed as tumor growth inhibition at 5 mg/kg, iv dosed every 3 days for total of 7 dosing rounds measured on day 20 after treatment. In kind it is functional. Conditions: read-out: TGI. Summed up:
(§1)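 A549 xenograft in mice, dosed by tail vein injection every 3 days; vehicle saline plus 0.2% Tween 80. n = 8 per treatment group, 6 in the vehicle group. Mean ± SE.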

Assay [2] deals with A549. Briefly: Induction of apoptosis in human A549 cells assessed as late apoptosis cells level at 0.5 times antiproliferative IC50 incubated for 24 hrs by Annexin V-FITC/propidium iodide double staining based flow cytometry (reference value: 0.127%). The assay is classed as functional. On the technique in general: Flow cytometry measures light scatter and fluorescence of single cells or particles in a stream.

Assay [3] concerns A549. Briefly: Induction of apoptosis in human A549 cells incubated for 24 hrs by Annexin V-FITC/propidium iodide double staining based flow cytometry. The assay is classed as functional, cell-based.
The test system of assay [4] is A549. The experiment in a line: Antiproliferative activity against human A549 cells assessed as inhibition of cell proliferation incubated for 48 hrs by CCK8 assay. The assay is classed as functional, cell-based. Conditions: A549, 48 h. In outline:
(§2)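 Human A549 lung, Hela cervical, Bel-7402 hepatocellular and MCF-7 breast cancer cells, plus mouse embryo fibroblast NIH3T3, tested for anti-proliferative activity by CCK-8 assay. For the matrine combination tests, the chalcone and matrine were used at a 1:1 molar ratio; values given as IC50.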

The test system of assay [5] is A549. Briefly: Antitumor activity against human A549 cells xenografted in Balb/ca-nu mouse assessed as tumor growth inhibition at 2.5 mg/kg, iv dosed every 3 days for total of 7 dosing rounds measured on day 16 after treatment. In kind it is functional. Conditions: read-out: TGI. In outline:
as §1
(In general: In xenograft studies the graft and the host belong to different species.)

Assay [6] concerns A549. The experiment in a line: Antitumor activity against human A549 cells xenografted in Balb/ca-nu mouse assessed as tumor growth inhibition at 2.5 mg/kg, iv dosed every 3 days for total of 7 dosing rounds measured on day 18 after treatment. Conditions: read-out: TGI. The assay is classed as functional. In outline:
as §1

Assay [7] relates to A549. Briefly: Induction of apoptosis in human A549 cells assessed as early apoptosis cells level at 0.5 times antiproliferative IC50 incubated for 24 hrs by Annexin V-FITC/propidium iodide double staining based flow cytometry (reference value: 0.116%). The assay is classed as functional.
The subject of assay [8] is A549. Briefly: Potency index, ratio of IC50 for 5-fluorouracil to IC50 for compound against human A549 cells incubated for 48 hrs by CCK8 assay. The assay is classed as functional. On the technique in general: Tetrazolium assays rely on reduction of a dye to a coloured formazan, in cell work by metabolically active cells.
The subject of a further assay is MCF7. Briefly: Antiproliferative activity against human MCF7 cells assessed as inhibition of cell proliferation incubated for 48 hrs by CCK8 assay. In kind it is functional, cell-based. Conditions: MCF7, 48 h. Summed up:
as §2

Assay [9] relates to A549. The experiment in a line: Induction of apoptosis in human A549 cells assessed as viable cells level at 0.5 times antiproliferative IC50 incubated for 24 hrs by Annexin V-FITC/propidium iodide double staining based flow cytometry (reference value: 99.7%). The assay is classed as functional.

Broadly, the IC50 is the midpoint of a concentration-inhibition curve. `O=C(/C=C/c1cccc(Cl)c1)c1ccc(OCc2cn([C@H]3CC(=O)N4C[C@@H]5CCCN6CCC[C@@H]([C@H]56)[C@H]4C3)nn2)cc1O`: in the assay with A549 [1], the inhibition in vivo at 5 mg/kg was determined as 64.8%. For the same molecule, the Activity in the assay with A549 [2] is 16.3%; in the assay with A549 [3], “Dose-dependent effect”; with A549 [7] it was 19.8%; with A549 [9], 57.9%. The IC50 in the assay with A549 [4] amounted to 5.01 µM; in the assay with MCF7 it was 6.25 µM. Besides, the inhibition in vivo at 2.5 mg/kg turned out to be 33.2% in the assay on A549 [5] and 38.8% with A549 [6]. Moreover, the “Ratio IC50” value with A549 [8] stood at 8.

The values above are taken from ChEMBL document CHEMBL3425481, “Design, synthesis and anticancer activity of matrine-1H-1,2,3-triazole-chalcone conjugates” (Bioorg Med Chem Lett, 2015).
